Reference: article PMC2756606 (Organic letters, 2009)
Where two headings read alike, the source gives them in different places.

How the values were obtained:
δ-opioid receptor = settings: cited from earlier work
[1] = molecular target: δOR (δ-opioid receptor) in HCT116 colon carcinoma cells engineered to express the δOR (Homo sapiens, UniProt P41143); experiment: competitive binding assay, time-resolved fluorescence; settings: TRF competitive binding; HCT116 cells expressing δOR
In short: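 Purified test compounds were run in a competition format on whole HCT116 colon carcinoma cells engineered to express δOR. Ki was derived from a fitted competition curve, with R2 reported for the fit.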

[2] = system: mouse-isolated vas deferens, δ-opioid receptor (antagonism of δ-agonist DPDPE); experiment: mouse-isolated vas deferens; format: biochemical; settings: MVD assay against δ-agonist DPDPE; n=8
[3] = system: HCT116/δOR and parental HCT116 tumors in SCID mice; format: in vivo, mouse; settings: 10 μg i.v. (tail vein), 15 min post-injection, not shown

For H-Dmt-Tic-Lys(Ac)-OH, the Ki (δ-opioid receptor; δ-receptor affinity in radioligand binding assays) is given as 0.047 nM.

With `CC[N+]1=C(C=CC=CC=C2N(CCCCCC(=O)NCCN3C(=O)CC(SCCC(=O)NCCCC[C@H](NC(=O)[C@@H]4Cc5ccccc5CN4C(=O)[C@@H](N)Cc4c(C)cc(O)cc4C)C(=O)O)C3=O)c3ccc(S(=O)(=O)O)cc3C2(C)C)C(C)(C)c2cc(S(=O)(=O)[O-])ccc21` (some centres unmarked) [Ligand 1] the “affinity of labeled ligand compared with unlabeled counterpart (ligand 6)” value [1] was “equipotent to its unlabeled counterpart”, the “inhibitory potency, Ke” value [2] was 0.037 ± 0.009 nM and the “systemic distribution, fluorescence intensity maps” value [3] was “systemic presence of the compound with high intensity throughout the animal”.

In the case of Dmt-Tic-Lys-NH2, the Ki (δ-opioid receptor; reported radioligand binding assays, compared with TRF results) is listed as 0.71 nM.
